The text below walks through data of ChEMBL document CHEMBL3992522, “Antileishmanial Activity of Pyrazolopyridine Derivatives and Their Potential as an Adjunct Therapy with Miltefosine” (J Med Chem, 2017).

≈ marks a conversion by molar mass, not a printed value. Calls of active or inactive are those of the source. The rule behind the calls is not given here.

Series [1] deals with Mus musculus. Put plainly: Increase in iNOS-mediated NO generation in Balb/c mouse splenocytes infected with Leishmania donovani amastigote forms at 25 mg/kg, ip for 5 consecutive days measured on day 4 and 7 post last treatment followed by soluble Leishmania donovani promastigote antigen-stimulation for 72 hrs by Griess assay relative to control. It is filed as functional. The procedure, abridged:
(§1)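 Splenocytes from treated infected BALB/c mice (5-day regimen, i.p. test compound, oral miltefosine; n = 5) isolated day 4 and day 7 post-treatment. Cultured in phenol red-free RPMI 1640 with 5 μg/mL SLA for 72 h at 37 °C, 5% CO2. Supernatant nitrite measured by Griess assay at 540 nm against a sodium nitrite standard curve.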
In general terms: Nitrite, measured by Griess reagent, commonly stands in for NO production.

The subject of series [2] is Leishmania donovani. Nature of the series: Antileishmanial activity against Leishmania donovani amastigote forms infected in Balb/c mouse assessed as inhibition of parasitic burden in spleen at 25 mg/kg, ip administered for 5 consecutive days measured on day 7 post last treatment by Giemsa staining based assay relative to control. As to conditions: 168 h.
The test system of series [3] is Mus musculus. Nature of the series: Increase in iNOS-mediated NO generation in Balb/c mouse splenocytes infected with Leishmania donovani amastigote forms at 50 mg/kg, ip for 5 consecutive days measured on day 4 and 7 post last treatment followed by soluble Leishmania donovani promastigote antigen-stimulation for 72 hrs by Griess assay relative to control. It counts as functional. The procedure, abridged: as §1

Series [4] relates to Leishmania donovani. Put plainly: Antileishmanial activity against Leishmania donovani MHOM/IN/80/DD8 amastigote forms harboring luciferase gene infected in mouse J774 cells after 72 hrs by Steady-Glo reagent based two fold dilution assay. It is filed as functional. Conditions: MHOM/IN/80/DD8, 72 h. The procedure, abridged:
(§2)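 Promastigotes or J774-resident amastigotes treated 72 h with six two-fold dilutions from 200 µM down to 6.25 µM. Luciferase RLU fitted by four-parameter Hill non-linear regression to derive the […] inhibitory concentration (MIC).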

In series [5] the test system is Leishmania donovani. Put plainly: Antileishmanial activity against Leishmania donovani MHOM/IN/80/DD8 promastigote forms harboring luciferase gene after 72 hrs by Steady-Glo reagent based two fold dilution assay. It counts as functional. Conditions: MHOM/IN/80/DD8, 72 h. The gist of the method:
as §2

Series [6] deals with Leishmania donovani. Put plainly: Induction of mitochondrial membrane potential loss in Leishmania donovani MHOM/IN/80/DD8 promastigote forms at 50 uM after 12 hrs by JC-1 staining based flow cytometry (reference value: 5.02%). It is filed as functional. In general terms: In flow cytometry, cells or beads pass a laser one at a time.
The test system of series [7] is Mus musculus. Nature of the series: Increase in IFN-gamma level in Balb/c mouse splenocytes infected with Leishmania donovani amastigote forms at 25 mg/kg, ip co-treated with 5 mg/kg, po miltefosine administered for 5 consecutive days measured on day 4 post last treatment by sandwich ELISA relative to control. It is filed as functional. The procedure, abridged:
(§3)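 Splenocytes (2×10^6) from treated infected BALB/c mice taken on day 4 or 7 post-treatment. Cultured in phenol-red-free RPMI 1640 with 5 μg/mL soluble L. donovani antigen for 72 h at 37 °C, 5% CO2. Supernatant cytokines measured by sandwich ELISA against a standard curve. Mean ± SD, n = 5 mice per group, three independent experiments.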
Background: ELISA stands for enzyme-linked immunosorbent assay.

Series [8] in a line: Stability in pH 6.5 simulated intestinal fluid at 5 ug/ml after 120 mins by HPLC method. The procedure, abridged:
(§4)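 Incubated in simulated gastric fluid (pH 1.2) or simulated intestinal fluid (pH 6.5); percentage remaining intact determined after 120 min.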

Series [9] in a line: Cytotoxicity against African green monkey Vero cells assessed as cell viability up to 200 uM after 72 hrs by MTT assay relative to control. It counts as cell-based. As to conditions: chlorocebus sabaeus, read-out: Activity.
Series [10] has as its system Mus musculus. Put plainly: Increase in IFN-gamma level in Balb/c mouse splenocytes infected with Leishmania donovani amastigote forms at 25 mg/kg, ip co-treated with 5 mg/kg, po miltefosine administered for 5 consecutive days measured on day 7 post last treatment by sandwich ELISA relative to control. It is filed as functional. The gist of the method: as §3
Series [11] has as its system Leishmania donovani. Put plainly: Induction of apoptosis in Leishmania donovani MHOM/IN/80/DD8 promastigote forms assessed as cell rounding at IC50 after 48 hrs by propidium iodide staining based fluorescent microscopic method. It is filed as functional.
Series [12] can be described thus: Metabolic stability in mouse liver S9 fractions at 1 mM after 60 mins in presence of NADPH by HPLC method. It counts as ADME. Conditions: read-out: Stability.
The nature of series [13]: Cytotoxicity against African green monkey Vero cells assessed as reduction in cell viability after 72 hrs by MTT assay. It counts as cell-based. As to conditions: chlorocebus sabaeus. The gist of the method: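 Vero and J774 cells seeded at 1×10^5 per well for 24 h, then exposed 72 h to seven two-fold dilutions from 500 to 7.81 μM. MTT solution (5 mg/mL stock) added for 2 h at 37 °C, formazan dissolved in DMSO and read at 540 nm. CC50 derived by the Huber and Koella method.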

For series [14], the system named is Leishmania donovani. Put plainly: Induction of apoptosis in Leishmania donovani MHOM/IN/80/DD8 promastigote forms assessed as late apoptotic cells at IC50 after 48 hrs by Annexin V-FITC/propidium iodide staining based flow cytometry (reference value: 0.86%). It is filed as functional.
For series [15], the system named is Leishmania donovani. Nature of the series: Induction of mitochondrial membrane potential loss in Leishmania donovani MHOM/IN/80/DD8 promastigote forms at 50 uM after 48 hrs by JC-1 staining based flow cytometry (reference value: 5.02%). It is filed as functional.
Series [16] has as its system Leishmania donovani. Nature of the series: Antileishmanial activity against Leishmania donovani amastigote forms infected in Balb/c mouse assessed as inhibition of parasitic burden in liver at 50 mg/kg, ip administered for 5 consecutive days measured 1 week post last treatment by Giemsa staining based assay relative to control. It is filed as functional. Conditions: 168 h.

Series [17] in a line: Tmax in Swiss mouse at 50 mg/kg, po by LC-MS/MS analysis. As to conditions: in vivo. It counts as ADME, organism-based.
In a further series the test system is Liver. Put plainly: Intrinsic clearance in mouse liver S9 fractions assessed per mg protein at 1 mM in presence of NADPH by HPLC method. It is filed as ADME. As to conditions: s9, 1000 µM.
Series [18] deals with Leishmania donovani. Put plainly: Induction of apoptosis in Leishmania donovani MHOM/IN/80/DD8 promastigote forms assessed as DNA fragmentation at 50 uM after 48 hrs by propidium iodide staining based TUNEL assay. It is filed as functional. The gist of the method: (§5)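 DNA fragmentation detected by TUNEL under fluorescence and phase-contrast microscopy, with counts of TUNEL-positive cells; three independent experiments.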

The subject of series [19] is Mus musculus. Put plainly: Toxicity in Balb/c mouse infected with Leishmania donovani amastigote forms assessed as changes in body weight at 12.5 to 200 mg/kg, ip co-treated with 5 to 25 mg/kg, po miltefosine for 5 consecutive days. It is filed as organism-based. Conditions: in vivo.
The test system of series [20] is Mus musculus. Put plainly: Increase in iNOS mRNA expression level in Balb/c mouse splenocytes infected with Leishmania donovani amastigote forms at 25 mg/kg, ip for 5 consecutive days measured on day 7 post last treatment by RT-PCR assay relative to control. It counts as functional. The gist of the method: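 Infected BALB/c mice dosed for 5 consecutive days (test compound i.p. in 8% DMSO, miltefosine oral), n = 5 per group; splenocytes taken day 4 and day 7 post-treatment. Total RNA extracted and iNOS mRNA quantified by real-time PCR, normalized to mouse β-actin, expressed as fold change over uninfected controls.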

In series [21] the test system is Leishmania donovani. Put plainly: Induction of apoptosis in Leishmania donovani MHOM/IN/80/DD8 promastigote forms assessed as DNA fragmentation at IC50 after 48 hrs by propidium iodide staining based TUNEL assay. It counts as functional. The procedure, abridged: as §5
Series [22] is described as follows: Stability in pH 1.2 simulated gastric fluid at 5 ug/ml after 120 mins by HPLC method. The gist of the method:
as §4

The test system of series [23] is Leishmania donovani. Nature of the series: Antileishmanial activity against Leishmania donovani amastigote forms infected in Balb/c mouse assessed as inhibition of parasitic burden in liver at 50 mg/kg, ip administered for 5 consecutive days measured on day 7 post last treatment by Giemsa staining based assay relative to control. It is filed as functional. As to conditions: 168 h.

On to `COc1ccc(C2C3=C(CCC3=O)Nc3c2c(-c2c[nH]c4ccccc24)nn3-c2ccc(Cl)c(Cl)c2)cc1OC` (centres undefined), for which the “fold change (FC)” value in the series with Mus musculus [1] amounted to 4.1; in the series on Mus musculus [3], 4.7; with Mus musculus [7], 9.1; with Mus musculus [10], 8.5; in the series on Mus musculus [20], 3.3. In addition, in the series with Leishmania donovani [2], the inhibition in vivo at 25 mg/kg was over 59%. Further, the MIC against Leishmania donovani [4] and in the series on Leishmania donovani [5] was 50 µM (≈ 28.6 µg/mL) each time. For the same compound, the Activity is recorded as 32.9% with Leishmania donovani [6], 21% in the series with Leishmania donovani [14], 44.9% with Leishmania donovani [15] and “Non-Toxic” in the series on Mus musculus [19]. The values for the Stability in series [8] and in [22] were 99% and 85%, respectively. Moreover, in series [9], the viability at 72 h is over 95%. Also, the outcome in the series on Leishmania donovani [11], in the series on Leishmania donovani [18] and in the series with Leishmania donovani [21] was Active. Moreover, the remaining at 1 h, 1000 µM in series [12] was 45%. Moreover, the CC50 at 72 h in series [13] amounted to 438 µM. Moreover, the inhibition in vivo at 50 mg/kg with Leishmania donovani [16] and with Leishmania donovani [23] was over 93% throughout. Also, the Tmax in [17] amounted to 1.75 h. Further, the CLH in the series with Liver amounted to 27.47 µL/min.

By inhibition in vivo is commonly meant the share of the control response that was lost under treatment. The MIC is the least concentration at which growth counts as inhibited. A word on the CC50: it is the concentration at which the toxic effect on the cells reaches its halfway point. By Tmax is commonly meant the time from dosing to the highest level.
